Data from ChEMBL document CHEMBL1136859, “Synthesis and antimicrobial evaluation of some new substituted purine derivatives” (2009).
Values after ≈ are worked out from the molar mass of the structure shown.

Tests used:
Format in all cases: functional
Candida albicans = assay: microbe, parasite or virus in culture
Staphylococcus aureus [1] = assay: Antibacterial activity against methicillin-resistant Staphylococcus aureus isolate after 18 to 24 hrs by tube dilution method
In short: (§1)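 Two-fold broth tube dilution in Mueller–Hinton broth. Strains kept on Mueller–Hinton agar for 24 h at 37 °C. Colonies suspended in sterile water and adjusted to 0.5 McFarland, giving a final inoculum of about 10⁵ CFU/mL. Compounds dissolved in 12.5% DMSO at 200 µg/mL and serially diluted to 0.19 µg/mL. Incubated 18–24 h at 37 °C. MIC taken as the last tube with no growth.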

Escherichia coli = assay: Antibacterial activity against Escherichia coli 25922 after 18 to 24 hrs by tube dilution method; settings: ATCC25922
In short: (§2)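 Tube dilution broth MIC in Mueller–Hinton broth. Strains were maintained on Mueller–Hinton agar for 24 h at 37 °C. Colonies were suspended in sterile water, adjusted to 0.5 McFarland, and added to give about 10⁵ CFU/mL final. Compounds were dissolved in 12.5% DMSO and serially diluted two-fold. Tubes were incubated 18–24 h at 37 °C. MIC was taken as the last tube with no growth.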

Staphylococcus aureus [2] = assay: Antibacterial activity against methicillin-resistant Staphylococcus aureus […] after 18 to 24 hrs by tube dilution method
In short: as §1

Bacillus subtilis = assay: Antibacterial activity against Bacillus subtilis 6633 after 18 to 24 hrs by tube dilution method
In short: as §2

Staphylococcus aureus [3] = assay: Antibacterial activity against Staphylococcus aureus ATCC 25923 after 18 to 24 hrs by tube dilution method
In short: as §1

| SMILES | MIC (Candida albicans) | MIC (Staphylococcus aureus [1]) | MIC (Escherichia coli) | MIC (Staphylococcus aureus [2]) | MIC (Bacillus subtilis) | MIC (Staphylococcus aureus [3]) |
| --- | --- | --- | --- | --- | --- | --- |
| C1=CC(CCNc2ncnc3[nH]cnc23)CCC1 (configuration not stated) | 6.25 µg/mL (≈ 25.7 µM) | 50 µg/mL (≈ 205 µM) | 25 µg/mL (≈ 103 µM) | 50 µg/mL (≈ 205 µM) | 25 µg/mL (≈ 103 µM) | 50 µg/mL (≈ 205 µM) |
| Clc1ccc(CO/N=C(\Cn2ccnc2)c2ccc(Cl)cc2Cl)c(Cl)c1 [OXICONAZOLE] | 6.25 µg/mL (≈ 14.6 µM) |  |  |  |  |  |
| Nc1ncnc2c1ncn2C1CCCC1 | 12.5 µg/mL (≈ 61.5 µM) | 50 µg/mL (≈ 246 µM) | 50 µg/mL (≈ 246 µM) | 50 µg/mL (≈ 246 µM) | 25 µg/mL (≈ 123 µM) | 50 µg/mL (≈ 246 µM) |
| CCN(CC)CCNc1ncnc2c1ncn2Cc1ccc(F)cc1 | 25 µg/mL (≈ 73 µM) | 50 µg/mL (≈ 146 µM) | 50 µg/mL (≈ 146 µM) | 50 µg/mL (≈ 146 µM) | 25 µg/mL (≈ 73 µM) | 50 µg/mL (≈ 146 µM) |
| Clc1ccc(CNc2ncnc3c2ncn3C2CCCC2)c(Cl)c1 | 6.25 µg/mL (≈ 17.3 µM) | 50 µg/mL (≈ 138 µM) | 50 µg/mL (≈ 138 µM) | 25 µg/mL (≈ 69 µM) | 25 µg/mL (≈ 69 µM) | 12.5 µg/mL (≈ 34.5 µM) |
| Clc1ccc(COC(Cn2ccnc2)c2ccc(Cl)cc2Cl)c(Cl)c1 (configuration not stated) [MICONAZOLE] | 3.12 µg/mL (≈ 7.5 µM) |  |  |  |  |  |
| CC(C)NCCNc1ncnc2c1ncn2C1CCCC1.Cl | 25 µg/mL | 50 µg/mL | 50 µg/mL | 50 µg/mL | 25 µg/mL | 25 µg/mL |
| CC(C)NCCNc1ncnc2c1ncn2Cc1ccc(F)cc1 | 25 µg/mL (≈ 76.1 µM) | 50 µg/mL (≈ 152 µM) | 50 µg/mL (≈ 152 µM) | 50 µg/mL (≈ 152 µM) | 50 µg/mL (≈ 152 µM) | 50 µg/mL (≈ 152 µM) |
| CCn1c(NCC(C)C)nc2c(N)ncnc21 | 25 µg/mL (≈ 107 µM) | 50 µg/mL (≈ 213 µM) | 50 µg/mL (≈ 213 µM) | 50 µg/mL (≈ 213 µM) | 50 µg/mL (≈ 213 µM) | 50 µg/mL (≈ 213 µM) |
| O=C(O)c1cn(C2CC2)c2cc(N3CCNCC3)c(F)cc2c1=O [CIPROFLOXACIN] |  | 12.5 µg/mL (≈ 37.7 µM) |  |  | 0.19 µg/mL (≈ 0.573 µM) | 0.78 µg/mL (≈ 2.35 µM) |
| CCn1c(NC2CCCC2)nc2c(N)ncnc21 | 12.5 µg/mL (≈ 50.7 µM) | 50 µg/mL (≈ 203 µM) | 50 µg/mL (≈ 203 µM) | 50 µg/mL (≈ 203 µM) | 25 µg/mL (≈ 101 µM) | 50 µg/mL (≈ 203 µM) |
| CC1(C)S[C@@H]2[C@H](NC(=O)[C@H](N)c3ccccc3)C(=O)N2[C@H]1C(=O)OCOC(=O)[C@@H]1N2C(=O)C[C@H]2S(=O)(=O)C1(C)C [SULTAMICILLIN] |  | 25 µg/mL (≈ 42 µM) | 25 µg/mL (≈ 42 µM) | 25 µg/mL (≈ 42 µM) | 0.78 µg/mL (≈ 1.31 µM) | 1.56 µg/mL (≈ 2.62 µM) |
| c1ccc(NCCNc2ncnc3[nH]cnc23)cc1 | 3.12 µg/mL (≈ 12.3 µM) | 50 µg/mL (≈ 197 µM) | 25 µg/mL (≈ 98.3 µM) | 50 µg/mL (≈ 197 µM) | 50 µg/mL (≈ 197 µM) | 50 µg/mL (≈ 197 µM) |
| CCNc1nc2c(N)ncnc2n1C1CCCC1 | 6.25 µg/mL (≈ 25.4 µM) | 50 µg/mL (≈ 203 µM) | 50 µg/mL (≈ 203 µM) | 50 µg/mL (≈ 203 µM) | 50 µg/mL (≈ 203 µM) | 25 µg/mL (≈ 101 µM) |
| CC1CCN(c2ncnc3[nH]cnc23)CC1 | 25 µg/mL (≈ 115 µM) | 50 µg/mL (≈ 230 µM) | 50 µg/mL (≈ 230 µM) | 50 µg/mL (≈ 230 µM) | 25 µg/mL (≈ 115 µM) | 25 µg/mL (≈ 115 µM) |
| Fc1ccc(CNc2ncnc3c2ncn3C2CCCC2)cc1 | 3.12 µg/mL (≈ 10 µM) | 25 µg/mL (≈ 80.3 µM) | 50 µg/mL (≈ 161 µM) | 25 µg/mL (≈ 80.3 µM) | 25 µg/mL (≈ 80.3 µM) | 25 µg/mL (≈ 80.3 µM) |
| COc1ccc(CNc2ncnc3c2ncn3C2CCCC2)cc1 | 12.5 µg/mL (≈ 38.7 µM) | 25 µg/mL (≈ 77.3 µM) | 50 µg/mL (≈ 155 µM) | 50 µg/mL (≈ 155 µM) | 50 µg/mL (≈ 155 µM) | 25 µg/mL (≈ 77.3 µM) |
| CN1CCN(Nc2ncnc3[nH]cnc23)CC1 | 12.5 µg/mL (≈ 53.6 µM) | 50 µg/mL (≈ 214 µM) | 25 µg/mL (≈ 107 µM) | 50 µg/mL (≈ 214 µM) | 25 µg/mL (≈ 107 µM) | 50 µg/mL (≈ 214 µM) |
| Fc1ccc(CNc2ncnc3c2ncn3C2CCCC2)c(F)c1 | 25 µg/mL (≈ 75.9 µM) | 50 µg/mL (≈ 152 µM) | 50 µg/mL (≈ 152 µM) | 50 µg/mL (≈ 152 µM) | 50 µg/mL (≈ 152 µM) | 50 µg/mL (≈ 152 µM) |
| Clc1ccc(CNc2ncnc3c2ncn3C2CCCC2)cc1 | 12.5 µg/mL (≈ 38.1 µM) | 6.25 µg/mL (≈ 19.1 µM) | 50 µg/mL (≈ 153 µM) | 6.25 µg/mL (≈ 19.1 µM) | 25 µg/mL (≈ 76.3 µM) | 12.5 µg/mL (≈ 38.1 µM) |
| COc1ccc(CNc2ncnc3c2ncn3C2CCCC2)c(OC)c1 | 12.5 µg/mL (≈ 35.4 µM) | 50 µg/mL (≈ 141 µM) | 25 µg/mL (≈ 70.7 µM) | 50 µg/mL (≈ 141 µM) | 25 µg/mL (≈ 70.7 µM) | 50 µg/mL (≈ 141 µM) |
| CCN(CC)CCNc1ncnc2c1ncn2C1CCCC1 | 50 µg/mL (≈ 165 µM) | 50 µg/mL (≈ 165 µM) | 50 µg/mL (≈ 165 µM) | 50 µg/mL (≈ 165 µM) | 25 µg/mL (≈ 82.7 µM) | 50 µg/mL (≈ 165 µM) |
| CC1CCN(c2ncnc3c2ncn3C2CCCC2)CC1 | 12.5 µg/mL (≈ 43.8 µM) | 50 µg/mL (≈ 175 µM) | 50 µg/mL (≈ 175 µM) | 50 µg/mL (≈ 175 µM) | 50 µg/mL (≈ 175 µM) | 50 µg/mL (≈ 175 µM) |
| c1ccc(NCCNc2ncnc3c2ncn3C2CCCC2)cc1 | 12.5 µg/mL (≈ 38.8 µM) | 50 µg/mL (≈ 155 µM) | 50 µg/mL (≈ 155 µM) | 50 µg/mL (≈ 155 µM) | 25 µg/mL (≈ 77.5 µM) | 50 µg/mL (≈ 155 µM) |
| C1=CC(CCNc2ncnc3c2ncn3C2CCCC2)CCC1 (configuration not stated) | 12.5 µg/mL (≈ 40.1 µM) | 25 µg/mL (≈ 80.3 µM) | 25 µg/mL (≈ 80.3 µM) | 25 µg/mL (≈ 80.3 µM) | 50 µg/mL (≈ 161 µM) | 12.5 µg/mL (≈ 40.1 µM) |
| CC1(C)S[C@@H]2[C@H](NC(=O)[C@H](N)c3ccccc3)C(=O)N2[C@H]1C(=O)O [AMPICILLIN] |  | 50 µg/mL (≈ 143 µM) | 50 µg/mL (≈ 143 µM) | 50 µg/mL (≈ 143 µM) | 50 µg/mL (≈ 143 µM) | 0.78 µg/mL (≈ 2.23 µM) |
| CN1CCN(Nc2ncnc3c2ncn3C2CCCC2)CC1 | 25 µg/mL (≈ 82.9 µM) | 50 µg/mL (≈ 166 µM) | 50 µg/mL (≈ 166 µM) | 50 µg/mL (≈ 166 µM) | 25 µg/mL (≈ 82.9 µM) | 50 µg/mL (≈ 166 µM) |
